{"source": "ChEMBL document CHEMBL5724801", "about": "“EUbOPEN Chemogenomics Library - Multiplex” (2024)", "tested_on": "HEK-293T", "test": "Multiplex assay against HEK293T", "assay_type": "toxicity, cell-based", "details": "human", "procedure,_shortened": "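With compound added, live cells were imaged on a CQ1 microscope at 37°C and 5% CO2; staining with Hoechst33342, BioTracker Green Microtubule Cytoskeleton Dye, MitoTracker Red and Annexin V Alexa Fluor 680 had been done at seeding. The CellPathfinder machine-learning gating scheme split cells into Hoechst high-intensity objects or normal cells, normal cells into healthy, pyknosed or fragmented nuclei, and pyknosed cells into mitotic or apoptotic. The tubulin, mitochondrial-mass and membrane-permeability phenotypes are per cents of healthy-nucleus cells.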", "key": {"[1]": {"details": "12 h, 1 µM, compound concentration 1 uM"}, "[2]": {"details": "12 h, 10 µM, compound concentration 10 uM"}, "[3]": {"details": "24 h, 1 µM, compound concentration 1 uM"}, "[4]": {"details": "24 h, 10 µM, compound concentration 10 uM"}, "[5]": {"details": "48 h, 1 µM, compound concentration 1 uM"}, "[6]": {"details": "48 h, 10 µM, compound concentration 10 uM"}}, "note": "Where “and” joins values, the source holds several entries; their conditions need not be identical. Identical values can stand only once."}
{"smiles": "COc1cc(N2CCN(C)CC2)ccc1Nc1nccc(-c2cn(C)c3cnccc23)n1", "values": [{"measurement": "Population Apoptotic (%)", "setting": "[1]", "value": "10.14% and 10.53%"}, {"measurement": "Population Fragmented Nuclei (%)", "setting": "[1]", "value": "3.23% and 1.83%"}, {"measurement": "Population Hoechst High Intensity Objects (%)", "setting": "[1]", "value": 0, "unit": "%"}, {"measurement": "Population Membrane Permeable-Phenotype (%)", "setting": "[1]", "value": 0, "unit": "%"}, {"measurement": "Population Mitotic Cells (%)", "setting": "[1]", "value": "89.86% and 89.47%"}, {"measurement": "Population Normal (%)", "setting": "[1]", "value": 100, "unit": "%"}, {"measurement": "Population Pyknosed Nuclei (%)", "setting": "[1]", "value": "31.8% and 87.16%"}, {"measurement": "Population Apoptotic (%)", "setting": "[2]", "value": "19.35% and 16.13%"}, {"measurement": "Population Fragmented Nuclei (%)", "setting": "[2]", "value": "1.59% and 4.51%"}, {"measurement": "Population Hoechst High Intensity Objects (%)", "setting": "[2]", "value": 0, "unit": "%"}, {"measurement": "Population Membrane Permeable-Phenotype (%)", "setting": "[2]", "value": "0.4% and 2.94%"}, {"measurement": "Population Mitotic Cells (%)", "setting": "[2]", "value": "80.65% and 83.87%"}, {"measurement": "Population Normal (%)", "setting": "[2]", "value": 100, "unit": "%"}, {"measurement": "Total Cell Count", "setting": "[2]", "value": "314 and 133"}, {"measurement": "Population Apoptotic (%)", "setting": "[3]", "value": "19.27% and 15.66%"}, {"measurement": "Population Fragmented Nuclei (%)", "setting": "[3]", "value": "1.54% and 3.91%"}, {"measurement": "Population Healthy Nuclei (%)", "setting": "[3]", "value": "81.64% and 31.25%"}, {"measurement": "Population Hoechst High Intensity Objects (%)", "setting": "[3]", "value": 0, "unit": "%"}, {"measurement": "Population Membrane Permeable-Phenotype (%)", "setting": "[3]", "value": "1.13% and 2.5%"}, {"measurement": "Population Mitochondria Different-Phenotype (%)", "setting": "[3]", "value": "11.15% and 10%"}, {"measurement": "Population Mitotic Cells (%)", "setting": "[3]", "value": "80.73% and 84.34%"}, {"measurement": "Population Normal (%)", "setting": "[3]", "value": 100, "unit": "%"}, {"measurement": "Population Tubulin-Different-Phenotype (%)", "setting": "[3]", "value": "12.1% and 5%"}, {"measurement": "Population Apoptotic (%)", "setting": "[4]", "value": "27.27% and 28.81%"}, {"measurement": "Population Fragmented Nuclei (%)", "setting": "[4]", "value": "2.49% and 1.67%"}, {"measurement": "Population Healthy Nuclei (%)", "setting": "[4]", "value": "87.23% and 49.17%"}, {"measurement": "Population Hoechst High Intensity Objects (%)", "setting": "[4]", "value": 0, "unit": "%"}, {"measurement": "Population Membrane Permeable-Phenotype (%)", "setting": "[4]", "value": "1.07% and 6.78%"}, {"measurement": "Population Mitochondria Different-Phenotype (%)", "setting": "[4]", "value": "7.5% and 3.39%"}, {"measurement": "Population Mitotic Cells (%)", "setting": "[4]", "value": "72.73% and 71.19%"}, {"measurement": "Population Normal (%)", "setting": "[4]", "value": 100, "unit": "%"}, {"measurement": "Population Tubulin-Different-Phenotype (%)", "setting": "[4]", "value": "26.07% and 10.17%"}, {"measurement": "Total Cell Count", "setting": "[4]", "value": "321 and 120"}, {"measurement": "Population Apoptotic (%)", "setting": "[5]", "value": "7.58% and 13.11%"}, {"measurement": "Population Fragmented Nuclei (%)", "setting": "[5]", "value": "2.6% and 3.77%"}, {"measurement": "Population Healthy Nuclei (%)", "setting": "[5]", "value": "85.55% and 57.86%"}, {"measurement": "Population Hoechst High Intensity Objects (%)", "setting": "[5]", "value": "0.09% and 0.62%"}, {"measurement": "Population Membrane Permeable-Phenotype (%)", "setting": "[5]", "value": "3.57% and 0%"}, {"measurement": "Population Mitochondria Different-Phenotype (%)", "setting": "[5]", "value": "18.99% and 33.7%"}, {"measurement": "Population Mitotic Cells (%)", "setting": "[5]", "value": "92.42% and 86.89%"}, {"measurement": "Population Normal (%)", "setting": "[5]", "value": "99.91% and 99.38%"}, {"measurement": "Population Apoptotic (%)", "setting": "[6]", "value": "20% and 25%"}, {"measurement": "Population Fragmented Nuclei (%)", "setting": "[6]", "value": "4.38% and 4.51%"}, {"measurement": "Population Healthy Nuclei (%)", "setting": "[6]", "value": "87.29% and 74.44%"}, {"measurement": "Population Hoechst High Intensity Objects (%)", "setting": "[6]", "value": 0, "unit": "%"}, {"measurement": "Population Membrane Permeable-Phenotype (%)", "setting": "[6]", "value": "2.86% and 0%"}, {"measurement": "Population Mitochondria Different-Phenotype (%)", "setting": "[6]", "value": "21.24% and 29.29%"}, {"measurement": "Population Mitotic Cells (%)", "setting": "[6]", "value": "80% and 75%"}, {"measurement": "Population Normal (%)", "setting": "[6]", "value": 100, "unit": "%"}, {"measurement": "Population Pyknosed Nuclei (%)", "setting": "[6]", "value": "8.33% and 21.05%"}]}
